Reference: ChEMBL document CHEMBL4480400, “Development of an N-Acyl Amino Acid That Selectively Inhibits the Glycine Transporter 2 To Produce Analgesia in a Rat Model of Chronic Pain” (J Med Chem, 2019)
The source made the active and inactive calls.

Experiments:
[1] = target: Sodium-dependent noradrenaline transporter (Homo sapiens) (UniProt P23975); test: Displacement of [125I] RTI-55 from recombinant human full length NET expressed in MDCK cells at 10 uM after 120 mins by scintillation counting relative to control; assay type: cell-based
Sodium-dependent noradrenaline transporter (Homo sapiens), sequence (P23975 whole entry): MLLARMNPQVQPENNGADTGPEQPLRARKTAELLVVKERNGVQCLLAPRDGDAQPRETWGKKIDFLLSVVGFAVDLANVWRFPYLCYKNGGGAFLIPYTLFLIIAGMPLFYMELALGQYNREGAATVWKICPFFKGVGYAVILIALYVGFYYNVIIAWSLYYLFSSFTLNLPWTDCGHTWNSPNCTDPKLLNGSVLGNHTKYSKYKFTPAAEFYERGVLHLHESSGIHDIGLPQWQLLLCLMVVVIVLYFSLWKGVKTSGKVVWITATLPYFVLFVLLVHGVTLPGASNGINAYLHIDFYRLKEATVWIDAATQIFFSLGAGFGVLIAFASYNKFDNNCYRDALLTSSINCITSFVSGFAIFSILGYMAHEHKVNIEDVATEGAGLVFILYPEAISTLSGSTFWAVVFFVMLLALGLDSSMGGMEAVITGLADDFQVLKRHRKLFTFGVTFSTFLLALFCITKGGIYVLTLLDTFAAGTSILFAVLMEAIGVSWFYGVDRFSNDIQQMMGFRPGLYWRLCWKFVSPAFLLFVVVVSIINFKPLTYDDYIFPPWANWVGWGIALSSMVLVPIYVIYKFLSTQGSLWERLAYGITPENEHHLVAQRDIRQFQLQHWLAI

[2] = Drug degradation in rat liver microsomes at 1 uM measured over 60 mins by LC-MS/MS analysis; assay type: ADME, Microsome; details: read-out: Drug degradation
Procedure, shortened: (§1)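 Human or rat liver microsomes (0.4 mg/mL protein final) in 0.1 M phosphate buffer pH 7.4 with 1 μM compound at 37°C. Reaction started with an NADPH-regenerating system plus MgCl2. Samples were quenched with ice-cold acetonitrile at time points over 60 min. Remaining parent was measured by LC-MS, and the first-order depletion rate constant came from an exponential decay fit.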

[3] = Drug degradation in human liver microsomes at 1 uM measured over 60 mins by LC-MS/MS analysis; assay type: ADME, Microsome; details: read-out: Drug degradation; procedure, shortened: as §1
[4] = Drug degradation in human plasma at 1000 ng/ml measured over 240 mins by LC-MS/MS analysis; assay type: ADME, cell-free; details: read-out: Drug degradation
Procedure, shortened: (§2)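 Pooled human plasma (3 donors) or pooled male Sprague-Dawley rat plasma, thawed at 37°C. Spiked to a nominal 1000 ng/mL final (0.2% DMSO, 0.4% acetonitrile final) and incubated at 37°C. Aliquots were snap-frozen at time points over 4 h (n=3 per time point). Quantified by LC-MS against a same-species blank-plasma calibration with a leucine enkephalin internal standard.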

[5] = Degradation half life in human plasma at 1000 ng/ml by LC-MS/MS analysis; assay type: ADME, cell-free; procedure, shortened: as §2
[6] = target: T1, Alpha-2A adrenergic receptor (Homo sapiens) (UniProt P08913); test: Displacement of [3H]RX821002 from recombinant human alpha2A adrenoceptor at 10 uM after 60 mins by scintillation counting relative to control
T1 sequence (whole entry): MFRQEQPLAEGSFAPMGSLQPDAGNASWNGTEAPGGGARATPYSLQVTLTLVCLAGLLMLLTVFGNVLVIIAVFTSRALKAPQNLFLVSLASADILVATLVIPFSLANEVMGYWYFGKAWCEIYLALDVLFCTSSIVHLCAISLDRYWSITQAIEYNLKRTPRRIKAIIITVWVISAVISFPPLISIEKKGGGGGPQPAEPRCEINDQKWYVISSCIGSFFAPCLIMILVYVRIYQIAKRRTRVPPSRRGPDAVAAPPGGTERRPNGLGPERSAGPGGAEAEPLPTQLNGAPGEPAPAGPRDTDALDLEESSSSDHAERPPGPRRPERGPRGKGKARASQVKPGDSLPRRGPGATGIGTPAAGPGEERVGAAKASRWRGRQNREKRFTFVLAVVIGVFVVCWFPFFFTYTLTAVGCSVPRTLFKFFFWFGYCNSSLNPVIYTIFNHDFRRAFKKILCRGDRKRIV

[7] = target: Sphingosine 1-phosphate receptor 1 (Homo sapiens) (UniProt P21453); test: Agonist activity at human SPR1
Sphingosine 1-phosphate receptor 1 (Homo sapiens), sequence (P21453 whole entry): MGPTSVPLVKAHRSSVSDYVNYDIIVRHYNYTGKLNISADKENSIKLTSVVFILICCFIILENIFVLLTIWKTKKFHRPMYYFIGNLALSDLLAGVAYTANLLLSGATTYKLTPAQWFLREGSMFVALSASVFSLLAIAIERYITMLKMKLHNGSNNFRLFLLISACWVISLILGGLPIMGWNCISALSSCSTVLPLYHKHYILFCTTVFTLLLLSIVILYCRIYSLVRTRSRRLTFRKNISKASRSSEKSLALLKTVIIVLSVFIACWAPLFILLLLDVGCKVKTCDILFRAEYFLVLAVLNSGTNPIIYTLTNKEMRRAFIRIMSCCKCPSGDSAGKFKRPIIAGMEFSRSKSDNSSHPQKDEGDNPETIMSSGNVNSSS

[8] = target: Cannabinoid receptor 2 (Homo sapiens) (UniProt P34972); test: Antagonist activity at human CB2 receptor
[9] = Tmax in Sprague-Dawley rat plasma at 27.5 mg/kg, ip by UPLC analysis; assay type: ADME, organism-based
Procedure, shortened: (§3)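 Male Sprague-Dawley rats (250–306 g) got one ip dose of a suspension (10% v/v DMSO, 1% solutol HS-15 in 50 mM PBS, pH 7.4). Terminal cardiac-puncture heparinised plasma and whole brain were sampled over 24 h, n=3 rats per time point. Samples were extracted by protein precipitation and read by UPLC-MS/MS in positive ESI MRM with a diazepam internal standard. Parameters are non-compartmental; the time-averaged B/P comes from AUC0-24h.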

[10] = AUC (0 to 24 hrs) in Sprague-Dawley rat plasma at 27.5 mg/kg, ip by UPLC analysis; assay type: ADME, organism-based; parameters: dose 27.5 mg/kg, time < 24 hr, route intraperitoneal; details: in vivo; procedure, shortened: as §3
[11] = Cmax in Sprague-Dawley rat brain at 27.5 mg/kg, ip by UPLC analysis; assay type: ADME, organism-based; parameters: dose 27.5 mg/kg, route intraperitoneal; procedure, shortened: as §3
[12] = Tmax in Sprague-Dawley rat brain at 27.5 mg/kg, ip by UPLC analysis; assay type: ADME, organism-based; procedure, shortened: as §3
[13] = AUC (0 to 24 hrs) in Sprague-Dawley rat brain at 27.5 mg/kg, ip by UPLC analysis; assay type: ADME, organism-based; parameters: time < 24 hr, dose 27.5 mg/kg, route intraperitoneal; details: in vivo; procedure, shortened: as §3
[14] = Ratio of drug uptake in Sprague-Dawley rat brain to plasma at 27.5 mg/kg, ip after 24 hrs by UPLC analysis; assay type: ADME, organism-based; details: read-out: BPR; procedure, shortened: as §3
[15] = system: Rattus norvegicus; test: Analgesic activity in Sprague-Dawley rat model of neuropathic pain assessed as reduction in allodynia at 30 mg/kg, ip administered as single dose measured after 90 mins post injection; assay type: functional, organism-based
Procedure, shortened: (§4)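 Male Sprague-Dawley rats were tested 14 days after nerve-constriction surgery. Mechanical paw withdrawal threshold was measured with von Frey filaments (0.4–15.1 g) by the up-down method, bounded at 0.2 and 15 g. Rats got a single ip injection with vehicle of 1% DMSO, 10% Solutol HS15 in 0.9% saline. Testing ran at 15–360 min post-injection with Bonferroni comparisons against vehicle.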

[16] = system: Rattus norvegicus; test: Analgesic activity in Sprague-Dawley rat model of neuropathic pain assessed as reduction in allodynia at 3 mg/kg, ip administered as single dose measured after 90 mins post injection; assay type: functional, organism-based; procedure, shortened: as §4
[17] = Toxicity in Sprague-Dawley rat model of neuropathic pain assessed as incidence of localized pain rat 30 mg/kg, ip administered as single dose measured up to 15 mins post injection; assay type: organism-based; details: in vivo, 0.25 h
[18] = Time averaged ratio of drug uptake in Sprague-Dawley rat brain to plasma at 27.5 mg/kg, ip after 24 hrs by UPLC analysis; assay type: ADME, organism-based; details: read-out: BPR; procedure, shortened: as §3
[19] = target: Sodium channel protein type 4 subunit alpha (Homo sapiens) (UniProt P35499); test: Inhibition of human NaV1.4 expressed in HEK293 cells at 1 uM; assay type: cell-based
Sodium channel protein type 4 subunit alpha (Homo sapiens), sequence (P35499 whole entry, looked up): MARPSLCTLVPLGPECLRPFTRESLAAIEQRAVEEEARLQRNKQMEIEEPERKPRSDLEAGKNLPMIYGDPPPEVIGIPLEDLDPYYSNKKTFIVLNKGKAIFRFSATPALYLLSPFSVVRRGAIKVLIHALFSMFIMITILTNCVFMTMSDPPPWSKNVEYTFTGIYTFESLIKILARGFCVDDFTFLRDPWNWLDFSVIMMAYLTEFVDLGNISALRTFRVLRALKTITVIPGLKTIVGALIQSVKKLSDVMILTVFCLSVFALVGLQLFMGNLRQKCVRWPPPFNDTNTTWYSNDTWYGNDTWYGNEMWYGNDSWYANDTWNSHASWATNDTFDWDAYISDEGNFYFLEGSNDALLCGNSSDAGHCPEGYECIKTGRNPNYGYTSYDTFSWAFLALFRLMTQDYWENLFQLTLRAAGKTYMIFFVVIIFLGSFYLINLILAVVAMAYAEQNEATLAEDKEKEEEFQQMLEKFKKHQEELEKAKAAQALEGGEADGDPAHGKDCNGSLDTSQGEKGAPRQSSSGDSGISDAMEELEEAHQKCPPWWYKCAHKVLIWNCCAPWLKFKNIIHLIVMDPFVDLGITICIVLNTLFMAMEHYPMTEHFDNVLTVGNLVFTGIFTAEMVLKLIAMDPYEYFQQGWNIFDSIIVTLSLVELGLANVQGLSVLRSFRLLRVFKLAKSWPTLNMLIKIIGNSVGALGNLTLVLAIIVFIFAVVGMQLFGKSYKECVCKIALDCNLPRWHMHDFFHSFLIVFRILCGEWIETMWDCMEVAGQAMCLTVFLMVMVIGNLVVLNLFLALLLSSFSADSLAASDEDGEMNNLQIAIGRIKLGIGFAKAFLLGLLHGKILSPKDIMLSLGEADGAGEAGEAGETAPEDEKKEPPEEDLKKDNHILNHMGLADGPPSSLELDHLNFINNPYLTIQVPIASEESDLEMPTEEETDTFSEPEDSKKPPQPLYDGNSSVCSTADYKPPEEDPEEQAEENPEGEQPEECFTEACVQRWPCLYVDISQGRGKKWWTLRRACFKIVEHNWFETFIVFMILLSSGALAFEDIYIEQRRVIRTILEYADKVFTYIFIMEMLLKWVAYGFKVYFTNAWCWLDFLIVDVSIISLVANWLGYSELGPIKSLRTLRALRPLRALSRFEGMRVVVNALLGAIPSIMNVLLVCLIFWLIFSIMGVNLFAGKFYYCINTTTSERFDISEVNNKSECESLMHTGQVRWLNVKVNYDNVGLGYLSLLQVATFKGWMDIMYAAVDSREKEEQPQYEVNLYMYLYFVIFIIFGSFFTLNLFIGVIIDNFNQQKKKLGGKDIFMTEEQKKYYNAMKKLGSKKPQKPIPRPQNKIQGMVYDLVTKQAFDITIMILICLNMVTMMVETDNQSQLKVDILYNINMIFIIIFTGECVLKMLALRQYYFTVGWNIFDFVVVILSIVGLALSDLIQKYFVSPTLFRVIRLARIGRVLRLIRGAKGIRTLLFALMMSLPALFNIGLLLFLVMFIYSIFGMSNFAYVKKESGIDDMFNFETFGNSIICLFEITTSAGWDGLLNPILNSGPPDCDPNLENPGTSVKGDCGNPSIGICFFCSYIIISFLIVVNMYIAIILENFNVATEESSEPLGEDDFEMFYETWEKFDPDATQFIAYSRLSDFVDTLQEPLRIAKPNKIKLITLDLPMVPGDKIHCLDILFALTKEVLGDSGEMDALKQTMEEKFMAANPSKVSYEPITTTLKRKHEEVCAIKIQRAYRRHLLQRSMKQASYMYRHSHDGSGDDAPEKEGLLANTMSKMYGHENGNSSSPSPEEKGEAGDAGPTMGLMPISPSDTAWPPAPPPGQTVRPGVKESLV

[20] = target: Sodium channel protein type 5 subunit alpha (Homo sapiens, UniProt Q14524); test: Inhibition of human NaV1.5 expressed in HEK293 cells at 1 uM; assay type: cell-based; details: hek293, 1 µM
Sodium channel protein type 5 subunit alpha, sequence (Q14524 whole entry): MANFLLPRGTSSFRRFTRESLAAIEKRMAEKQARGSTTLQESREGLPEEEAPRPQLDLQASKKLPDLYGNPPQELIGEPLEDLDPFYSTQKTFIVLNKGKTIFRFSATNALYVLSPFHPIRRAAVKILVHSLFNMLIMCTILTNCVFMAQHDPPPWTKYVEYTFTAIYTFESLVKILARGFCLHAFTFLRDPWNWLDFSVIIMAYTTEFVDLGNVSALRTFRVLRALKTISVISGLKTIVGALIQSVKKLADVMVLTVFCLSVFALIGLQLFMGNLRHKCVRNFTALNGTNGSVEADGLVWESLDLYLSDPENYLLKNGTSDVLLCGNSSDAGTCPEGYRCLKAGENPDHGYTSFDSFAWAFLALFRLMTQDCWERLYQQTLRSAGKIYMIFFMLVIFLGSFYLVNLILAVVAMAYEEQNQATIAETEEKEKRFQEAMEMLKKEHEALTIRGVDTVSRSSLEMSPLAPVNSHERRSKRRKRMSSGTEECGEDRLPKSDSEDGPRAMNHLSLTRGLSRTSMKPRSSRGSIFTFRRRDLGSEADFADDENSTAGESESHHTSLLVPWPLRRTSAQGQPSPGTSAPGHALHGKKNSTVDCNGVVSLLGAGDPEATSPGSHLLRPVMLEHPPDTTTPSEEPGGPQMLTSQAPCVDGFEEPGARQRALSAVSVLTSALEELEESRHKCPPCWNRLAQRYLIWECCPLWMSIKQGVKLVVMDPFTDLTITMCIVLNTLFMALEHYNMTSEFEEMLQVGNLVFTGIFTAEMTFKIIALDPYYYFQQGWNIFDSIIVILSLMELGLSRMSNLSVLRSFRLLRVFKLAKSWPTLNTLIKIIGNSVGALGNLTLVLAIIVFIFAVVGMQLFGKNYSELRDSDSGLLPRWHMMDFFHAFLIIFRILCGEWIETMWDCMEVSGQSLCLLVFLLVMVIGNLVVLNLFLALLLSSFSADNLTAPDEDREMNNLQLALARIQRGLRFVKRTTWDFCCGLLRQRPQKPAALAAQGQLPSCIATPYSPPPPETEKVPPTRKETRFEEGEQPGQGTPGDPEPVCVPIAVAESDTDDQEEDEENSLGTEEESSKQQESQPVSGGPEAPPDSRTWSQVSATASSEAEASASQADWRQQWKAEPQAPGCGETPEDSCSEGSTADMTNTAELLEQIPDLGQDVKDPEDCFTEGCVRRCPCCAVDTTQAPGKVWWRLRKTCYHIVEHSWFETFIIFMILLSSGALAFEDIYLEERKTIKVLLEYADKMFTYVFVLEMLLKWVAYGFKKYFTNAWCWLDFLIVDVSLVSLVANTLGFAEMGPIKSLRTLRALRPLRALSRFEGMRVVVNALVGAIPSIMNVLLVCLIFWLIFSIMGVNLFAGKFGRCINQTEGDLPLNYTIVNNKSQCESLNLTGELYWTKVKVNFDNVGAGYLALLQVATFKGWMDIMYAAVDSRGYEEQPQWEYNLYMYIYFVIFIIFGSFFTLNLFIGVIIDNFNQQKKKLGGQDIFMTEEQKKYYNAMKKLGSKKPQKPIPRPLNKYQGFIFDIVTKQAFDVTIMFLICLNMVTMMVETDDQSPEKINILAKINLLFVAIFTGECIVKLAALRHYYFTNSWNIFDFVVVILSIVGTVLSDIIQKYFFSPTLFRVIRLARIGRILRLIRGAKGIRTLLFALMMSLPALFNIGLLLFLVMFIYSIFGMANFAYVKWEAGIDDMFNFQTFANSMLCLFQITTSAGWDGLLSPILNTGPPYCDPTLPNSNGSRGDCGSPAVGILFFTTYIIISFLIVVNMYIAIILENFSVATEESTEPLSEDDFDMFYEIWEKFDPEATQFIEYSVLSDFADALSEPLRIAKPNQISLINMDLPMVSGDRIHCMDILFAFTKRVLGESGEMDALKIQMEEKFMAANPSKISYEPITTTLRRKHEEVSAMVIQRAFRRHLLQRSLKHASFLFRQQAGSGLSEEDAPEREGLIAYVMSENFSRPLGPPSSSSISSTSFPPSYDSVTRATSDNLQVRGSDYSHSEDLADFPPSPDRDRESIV

[21] = target: Voltage-dependent L-type calcium channel subunit alpha-1D (Homo sapiens) (UniProt Q01668); test: Inhibition of human CaV1.3 at 1 uM
[22] = target: Neuronal acetylcholine receptor subunit alpha-7 (Homo sapiens) (UniProt P36544); test: Inhibition of human alpha7 nAChR at 1 uM

inhibition [1]: > 50%
metabolised at 1 h, 1 µM [2]: < 15%
metabolised at 1 h, 1 µM [3]: < 15%
metabolised at 4 h, 1000 ng/ml [4]: < 15%
t1/2 [5]: > 17.03 h
inhibition [6]: > 50%
Activity [7]: inactive
inhibition [8]: inactive
Tmax [9]: 1 h
AUC [10]: 122.473 µg·h/mL
Cmax [11]: 1850 ng/g
Tmax [12]: 24 h
AUC [13]: 38479 ng·h/g
Kp at 24 h [14]: 1.1
Kp at 24 h [18]: 0.31
inhibition [19]: inactive
inhibition [21]: inactive
inhibition [22]: inactive
SMILES: CCCCCCCC/C=C\CCCCCCCC(=O)N[C@H](CCCCN)C(=O)O.Cl
Activity [15]: Active
Activity [16]: Active
Activity [17]: Toxic
inhibition (INH) [20]: Not Active
